Reference: ChEMBL document CHEMBL3045504, “Activity of 1,4-benzoquinones against formosan subterranean termites (Coptotermes formosanus)” (2008)

What was measured:
Format in all cases: functional
Coptotermes formosanus [1] = test: Termiticidal activity against Coptotermes formosanus placed on 0.001 % wt/wt compound treated filter paper assessed as termite mortality measured 21 days post compound exposure
How it was run: (§1)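 Treated filter paper disks moistened with 100 µL water; 20 C. formosanus workers (third instar or greater) plus 1 soldier per dish from field colonies kept on spruce, ca. 100% RH, 26.6 °C. Daily mortality scored for 3 weeks; cumulative percent mortality from four replicates, each a different colony; water-only controls; ANOVA, protected Fisher LSD (P < 0.05) after arcsine square-root transform.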

Coptotermes formosanus [2] = test: Termiticidal activity against Coptotermes formosanus placed on 0.01 % wt/wt compound treated filter paper assessed as termite mortality measured 6 days post compound exposure; how it was run: as §1
Coptotermes formosanus [3] = test: Termiticidal activity against Coptotermes formosanus placed on 0.001 % wt/wt compound treated filter paper assessed as termite mortality measured 6 days post compound exposure; how it was run: as §1
Coptotermes formosanus [4] = test: Antifeedant activity against Coptotermes formosanus placed on 0.05 % wt/wt compound treated filter paper assessed as filter paper consumption measured 21 days post compound exposure (reference value: 23.6 +/- 13.6 mg)
Coptotermes formosanus [5] = test: Termiticidal activity against Coptotermes formosanus placed on 0.5 % wt/wt compound treated filter paper assessed as termite mortality measured 13 days post compound exposure; how it was run: as §1
Coptotermes formosanus [6] = test: Termiticidal activity against Coptotermes formosanus placed on 0.5 % wt/wt compound treated filter paper assessed as termite mortality measured 9 days post compound exposure; how it was run: as §1
Coptotermes formosanus [7] = test: Termiticidal activity against Coptotermes formosanus placed on 0.001 % wt/wt compound treated filter paper assessed as termite mortality measured 9 days post compound exposure; how it was run: as §1
Coptotermes formosanus [8] = test: Termiticidal activity against Coptotermes formosanus placed on 0.5 % wt/wt compound treated filter paper assessed as termite mortality measured 17 days post compound exposure; how it was run: as §1
Coptotermes formosanus [9] = test: Termiticidal activity against Coptotermes formosanus placed on 0.05 % wt/wt compound treated filter paper assessed as termite mortality measured 9 days post compound exposure; how it was run: as §1
Coptotermes formosanus [10] = test: Termiticidal activity against Coptotermes formosanus placed on 0.5 % wt/wt compound treated filter paper assessed as termite mortality measured 11 days post compound exposure; how it was run: as §1
Coptotermes formosanus [11] = test: Termiticidal activity against Coptotermes formosanus placed on 0.05 % wt/wt compound treated filter paper assessed as termite mortality measured 11 days post compound exposure; how it was run: as §1
Coptotermes formosanus [12] = test: Termiticidal activity against Coptotermes formosanus placed on 0.01 % wt/wt compound treated filter paper assessed as termite mortality measured 17 days post compound exposure; how it was run: as §1
Coptotermes formosanus [13] = test: Termiticidal activity against Coptotermes formosanus placed on 0.01 % wt/wt compound treated filter paper assessed as termite mortality measured 13 days post compound exposure; how it was run: as §1
Coptotermes formosanus [14] = test: Termiticidal activity against Coptotermes formosanus placed on 0.01 % wt/wt compound treated filter paper assessed as termite mortality measured 9 days post compound exposure; how it was run: as §1
Coptotermes formosanus [15] = test: Termiticidal activity against Coptotermes formosanus placed on 0.1 % wt/wt compound treated filter paper assessed as termite mortality measured 13 days post compound exposure; how it was run: as §1
Coptotermes formosanus [16] = test: Termiticidal activity against Coptotermes formosanus placed on 0.5 % wt/wt compound treated filter paper assessed as termite mortality measured 3 days post compound exposure; how it was run: as §1
Coptotermes formosanus [17] = test: Termiticidal activity against Coptotermes formosanus placed on 0.001 % wt/wt compound treated filter paper assessed as termite mortality measured 17 days post compound exposure; how it was run: as §1
Coptotermes formosanus [18] = test: Termiticidal activity against Coptotermes formosanus placed on 0.1 % wt/wt compound treated filter paper assessed as termite mortality measured 11 days post compound exposure; how it was run: as §1
Coptotermes formosanus [19] = test: Termiticidal activity against Coptotermes formosanus placed on 0.1 % wt/wt compound treated filter paper assessed as termite mortality measured 17 days post compound exposure; how it was run: as §1
Coptotermes formosanus [20] = test: Termiticidal activity against Coptotermes formosanus placed on 0.1 % wt/wt compound treated filter paper assessed as termite mortality measured 6 days post compound exposure; how it was run: as §1
Coptotermes formosanus [21] = test: Termiticidal activity against Coptotermes formosanus placed on 0.001 % wt/wt compound treated filter paper assessed as termite mortality measured 11 days post compound exposure; how it was run: as §1
Coptotermes formosanus [22] = test: Termiticidal activity against Coptotermes formosanus placed on 0.001 % wt/wt compound treated filter paper assessed as termite mortality measured 13 days post compound exposure; how it was run: as §1
Coptotermes formosanus [23] = test: Termiticidal activity against Coptotermes formosanus placed on 0.1 % wt/wt compound treated filter paper assessed as termite mortality measured 9 days post compound exposure; how it was run: as §1
Coptotermes formosanus [24] = test: Antifeedant activity against Coptotermes formosanus placed on 0.001 % wt/wt compound treated filter paper assessed as filter paper consumption measured 21 days post compound exposure (reference value: 23.6 +/- 13.6 mg)
Coptotermes formosanus [25] = test: Termiticidal activity against Coptotermes formosanus placed on 0.05 % wt/wt compound treated filter paper assessed as termite mortality measured 21 days post compound exposure; how it was run: as §1
Coptotermes formosanus [26] = test: Termiticidal activity against Coptotermes formosanus placed on 0.5 % wt/wt compound treated filter paper assessed as termite mortality measured 21 days post compound exposure; how it was run: as §1
Coptotermes formosanus [27] = test: Antifeedant activity against Coptotermes formosanus placed on 0.5 % wt/wt compound treated filter paper assessed as filter paper consumption measured 21 days post compound exposure (reference value: 23.6 +/- 13.6 mg)
Coptotermes formosanus [28] = test: Termiticidal activity against Coptotermes formosanus placed on 0.01 % wt/wt compound treated filter paper assessed as termite mortality measured 21 days post compound exposure; how it was run: as §1
Coptotermes formosanus [29] = test: Antifeedant activity against Coptotermes formosanus placed on 0.1 % wt/wt compound treated filter paper assessed as filter paper consumption measured 21 days post compound exposure (reference value: 23.6 +/- 13.6 mg)
Coptotermes formosanus [30] = test: Termiticidal activity against Coptotermes formosanus placed on 0.1 % wt/wt compound treated filter paper assessed as termite mortality measured 21 days post compound exposure; how it was run: as §1
Coptotermes formosanus [31] = test: Termiticidal activity against Coptotermes formosanus placed on 0.05 % wt/wt compound treated filter paper assessed as termite mortality measured 13 days post compound exposure; how it was run: as §1
Coptotermes formosanus [32] = test: Termiticidal activity against Coptotermes formosanus placed on 0.5 % wt/wt compound treated filter paper assessed as termite mortality measured 6 days post compound exposure; how it was run: as §1
Coptotermes formosanus [33] = test: Antifeedant activity against Coptotermes formosanus placed on 0.01 % wt/wt compound treated filter paper assessed as filter paper consumption measured 21 days post compound exposure (reference value: 23.6 +/- 13.6 mg)
Coptotermes formosanus [34] = test: Termiticidal activity against Coptotermes formosanus placed on 0.01 % wt/wt compound treated filter paper assessed as termite mortality measured 11 days post compound exposure; how it was run: as §1
Coptotermes formosanus [35] = test: Termiticidal activity against Coptotermes formosanus placed on 0.05 % wt/wt compound treated filter paper assessed as termite mortality measured 6 days post compound exposure; how it was run: as §1
Coptotermes formosanus [36] = test: Termiticidal activity against Coptotermes formosanus placed on 0.05 % wt/wt compound treated filter paper assessed as termite mortality measured 17 days post compound exposure; how it was run: as §1
Coptotermes formosanus [37] = test: Antifeedant activity against Coptotermes formosanus placed on 1 % wt/wt compound treated filter paper assessed as filter paper consumption measured 21 days post compound exposure (reference value: 15.9 +/- 10.4 mg)
Coptotermes formosanus [38] = test: Antifeedant activity against Coptotermes formosanus placed on 0.1 % wt/wt compound treated filter paper assessed as filter paper consumption measured 21 days post compound exposure (reference value: 113.2 +/- 11.9 mg)
Coptotermes formosanus [39] = test: Termiticidal activity against Coptotermes formosanus placed on 1 % wt/wt compound treated filter paper assessed as termite mortality measured 21 days post compound exposure
Coptotermes formosanus [40] = test: Termiticidal activity against Coptotermes formosanus placed on 1 % wt/wt compound treated filter paper assessed as termite mortality measured 3 days post compound exposure
Coptotermes formosanus [41] = test: Antifeedant activity against Coptotermes formosanus placed on 0.05 % wt/wt compound treated filter paper assessed as filter paper consumption measured 21 days post compound exposure (reference value: 113.2 +/- 11.9 mg)
Coptotermes formosanus [42] = test: Antifeedant activity against Coptotermes formosanus placed on 0.5 % wt/wt compound treated filter paper assessed as filter paper consumption measured 21 days post compound exposure (reference value: 113.2 +/- 11.9 mg)
Coptotermes formosanus [43] = test: Antifeedant activity against Coptotermes formosanus placed on 0.01 % wt/wt compound treated filter paper assessed as filter paper consumption measured 21 days post compound exposure (reference value: 113.2 +/- 11.9 mg)
Coptotermes formosanus [44] = test: Termiticidal activity against Coptotermes formosanus placed on 1 % wt/wt compound treated filter paper assessed as termite mortality measured 11 days post compound exposure
Coptotermes formosanus [45] = test: Antifeedant activity against Coptotermes formosanus placed on 0.001 % wt/wt compound treated filter paper assessed as filter paper consumption measured 21 days post compound exposure (reference value: 113.2 +/- 11.9 mg)

## CC1=C(C)C(=O)C(Cl)=C(Cl)C1=O
Coptotermes formosanus [1]
  mortality: 27.5%
Coptotermes formosanus [2]
  mortality: 3.8%
Coptotermes formosanus [3]
  mortality: 1.3%
Coptotermes formosanus [4]
  Activity: 18.3 mg
Coptotermes formosanus [5]
  mortality: 100%
Coptotermes formosanus [6]
  mortality: 100%
Coptotermes formosanus [7]
  mortality: 2.5%
Coptotermes formosanus [8]
  mortality: 100%
Coptotermes formosanus [9]
  mortality: 1.3%
Coptotermes formosanus [10]
  mortality: 100%
Coptotermes formosanus [11]
  mortality: 3.4%
Coptotermes formosanus [12]
  mortality: 10%
Coptotermes formosanus [13]
  mortality: 7.5%
Coptotermes formosanus [14]
  mortality: 3.8%
Coptotermes formosanus [15]
  mortality: 41.3%
Coptotermes formosanus [16]
  mortality: 100%
Coptotermes formosanus [17]
  mortality: 26.3%
Coptotermes formosanus [18]
  mortality: 30.4%
Coptotermes formosanus [19]
  mortality: 60%
Coptotermes formosanus [20]
  mortality: 1.3%
Coptotermes formosanus [21]
  mortality: 6.8%
Coptotermes formosanus [22]
  mortality: 26.3%
Coptotermes formosanus [23]
  mortality: 26.3%
Coptotermes formosanus [24]
  Activity: 17.5 mg
Coptotermes formosanus [25]
  mortality: 5%
Coptotermes formosanus [26]
  mortality: 100%
Coptotermes formosanus [27]
  Activity: 3.2 mg
Coptotermes formosanus [28]
  mortality: 10%
Coptotermes formosanus [29]
  Activity: 13.1 mg
Coptotermes formosanus [30]
  mortality: 68.8%
Coptotermes formosanus [31]
  mortality: 5%
Coptotermes formosanus [32]
  mortality: 100%
Coptotermes formosanus [33]
  Activity: 25 mg
Coptotermes formosanus [34]
  mortality: 3.8%
Coptotermes formosanus [35]
  mortality: 0%
Coptotermes formosanus [36]
  mortality: 5%

## COC1=C(OC)C(=O)C(C)=C(C)C1=O [Aurantiogliocladin]
Coptotermes formosanus [1]
  mortality: 0%
Coptotermes formosanus [2]
  mortality: 0%
Coptotermes formosanus [3]
  mortality: 0%
Coptotermes formosanus [5]
  mortality: 0%
Coptotermes formosanus [6]
  mortality: 0%
Coptotermes formosanus [7]
  mortality: 0%
Coptotermes formosanus [8]
  mortality: 0%
Coptotermes formosanus [9]
  mortality: 0%
Coptotermes formosanus [10]
  mortality: 0%
Coptotermes formosanus [11]
  mortality: 0%
Coptotermes formosanus [12]
  mortality: 0%
Coptotermes formosanus [13]
  mortality: 0%
Coptotermes formosanus [14]
  mortality: 0%
Coptotermes formosanus [15]
  mortality: 0%
Coptotermes formosanus [17]
  mortality: 0%
Coptotermes formosanus [37]
  Activity: 0.1 mg
Coptotermes formosanus [18]
  mortality: 0%
Coptotermes formosanus [19]
  mortality: 0%
Coptotermes formosanus [38]
  Activity: 107.7 mg
Coptotermes formosanus [20]
  mortality: 0%
Coptotermes formosanus [21]
  mortality: 0%
Coptotermes formosanus [39]
  mortality: 100%
Coptotermes formosanus [22]
  mortality: 0%
Coptotermes formosanus [23]
  mortality: 0%
Coptotermes formosanus [40]
  mortality: 100%
Coptotermes formosanus [41]
  Activity: 48.6 mg
Coptotermes formosanus [42]
  Activity: 52.4 mg
Coptotermes formosanus [25]
  mortality: 5%
Coptotermes formosanus [26]
  mortality: 0%
Coptotermes formosanus [28]
  mortality: 1.7%
Coptotermes formosanus [43]
  Activity: 86.6 mg
Coptotermes formosanus [30]
  mortality: 0%
Coptotermes formosanus [44]
  mortality: 100%
Coptotermes formosanus [45]
  Activity: 136.2 mg
Coptotermes formosanus [31]
  mortality: 0%
Coptotermes formosanus [32]
  mortality: 0%
Coptotermes formosanus [34]
  mortality: 0%
Coptotermes formosanus [35]
  mortality: 0%
Coptotermes formosanus [36]
  mortality: 0%
